H69AR inhibit: proliferation blockers of H69AR lung cancer cells, primary screen, cell-based, human, 86K library; H69AR lung tumor viability, ATP luminescence, 72 h; stronger effect = lower value; viability, % at 10 µM; 85,000 compounds, 6% hits;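 active = viability at or below 40%; inactive = viability above 40%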;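 note: multidrug resistant small cell line overexpressing MRP-1 efflux transporter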
PTK2B oligo ant: antagonists of Pyk2 self-association, primary screen, Q293 cells, FERM NanoBiT luminescence, HTS. stronger effect = lower value. z-score (the deposit names both 25 µM and 10 µM). 99,000 compounds, 0.83% hits;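 active = Z-score of -3 or lower, scaled per plate to the spread of control and sample wells; inactive = z-score above -3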;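 note: negative z-score means lost luminescence so less FERM oligomerization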
Target sequence (Q14289 whole entry, looked up): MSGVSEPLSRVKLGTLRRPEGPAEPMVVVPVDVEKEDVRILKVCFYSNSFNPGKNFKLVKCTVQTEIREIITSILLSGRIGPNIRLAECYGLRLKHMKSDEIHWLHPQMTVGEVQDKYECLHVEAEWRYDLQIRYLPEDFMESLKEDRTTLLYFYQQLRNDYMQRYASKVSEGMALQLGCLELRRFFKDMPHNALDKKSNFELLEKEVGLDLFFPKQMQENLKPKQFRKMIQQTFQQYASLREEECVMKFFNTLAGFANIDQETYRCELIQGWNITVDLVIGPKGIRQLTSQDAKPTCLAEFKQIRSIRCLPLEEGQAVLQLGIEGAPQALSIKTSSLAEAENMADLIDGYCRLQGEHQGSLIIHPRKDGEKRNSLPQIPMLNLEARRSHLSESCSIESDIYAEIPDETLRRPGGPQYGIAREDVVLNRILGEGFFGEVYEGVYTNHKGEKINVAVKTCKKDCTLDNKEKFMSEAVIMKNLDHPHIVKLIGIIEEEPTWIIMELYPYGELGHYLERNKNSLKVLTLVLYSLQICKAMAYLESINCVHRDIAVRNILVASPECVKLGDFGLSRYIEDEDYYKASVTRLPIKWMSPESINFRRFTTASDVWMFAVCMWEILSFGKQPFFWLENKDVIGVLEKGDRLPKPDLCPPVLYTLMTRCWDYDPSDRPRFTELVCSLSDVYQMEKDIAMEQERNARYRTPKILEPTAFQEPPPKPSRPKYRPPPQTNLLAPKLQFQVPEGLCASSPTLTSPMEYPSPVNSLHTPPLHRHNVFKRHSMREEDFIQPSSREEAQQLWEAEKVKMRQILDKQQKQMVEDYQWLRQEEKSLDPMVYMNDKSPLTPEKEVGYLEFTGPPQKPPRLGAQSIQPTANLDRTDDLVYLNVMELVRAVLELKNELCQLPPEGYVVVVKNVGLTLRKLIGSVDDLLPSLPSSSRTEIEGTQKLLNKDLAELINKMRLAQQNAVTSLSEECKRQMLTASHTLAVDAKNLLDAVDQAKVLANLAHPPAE
Lung fibro prol: antiproliferative effect on LL 47 fibroblasts – human, LL 47 cells, CellTiter-Glo luminescence, primary screen; LL 47 human lung fibroblast viability, ATP luminescence; stronger effect = lower value; viability, % at 10 µM; 85,000 compounds, 1.1% hits;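 active = viability at or below 50% in the single dose screen; inactive = viability above 50%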;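 note: compound exposure lasted 72 h before the ATP readout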
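Material: human lung fibroblast line LL 47, low passage; Evaluation: viability percentage against median untreated-cell control; Buffer or medium: 15% FBS in IMEM; Incubation: 72 h compound exposure at 37 °C after overnight plating; Dosing: 0.1% DMSO in all compound wells; Measured by: CellTiter-Glo luminescence.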
HUVEC inhibit: inhibitors of HUVEC proliferation, primary screen, cell-based, 384-well | CellTiter-Glo luminescence, 72 h; stronger effect = lower value | viability, % at 10 µM (by protocol) | 86,000 compounds, 1.1% hits;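 active = viability at or below 30%; inactive = viability above 30%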
Jurkat tox 60K: cytotoxicity toward Jurkat T cells, primary screen, cytotoxicity control, cell-based, Jurkat E6.1, 60K MLSMR library; Jurkat E6.1 viability, ATP luminescence, 48 h; inhibition, % at 4 µM; 56,000 compounds, 1.2% hits;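 active = inhibition above the mean inhibition of all tested compounds plus 3 SD, cut at about 28% in these data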
MT1-MMP txn act: MT1-MMP promoter reporter activation – cell-based, luciferase luminescence, primary screen | HT1080 MT1-MMP promoter luciferase reporter, overnight; stronger effect = higher value | AID 750, 2007 | 86,000 compounds, 0.16% hits | activation factor at 10 µM;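 active = activation factor of at least 2 for MT1-MMP transcription at 10 µM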
Numbers stand for hits; 0 = inactive; - = no result given. Hits are enriched below; roughly 5.9% of the tested compounds scored in any of these assays.

SMILES	H69AR inhibit	PTK2B oligo ant	Lung fibro prol	HUVEC inhibit	Jurkat tox 60K	MT1-MMP txn act
Cn1c(C(=O)NC2CCCCC2)cc2c(=O)n(C)c3ccccc3c21	11.0	-	0	0	0	0
CCOC(=O)Cc1cc(=O)n2[nH]c(-c3ccc(Cl)cc3)cc2n1	0	0	0	0	-	0
O=C(C1CCN(S(=O)(=O)c2cccc3nsnc23)CC1)N1CC=C(c2ccccc2)CC1	0	0	0	0	0	0
CCCOC(=O)c1ccc(Oc2c(-c3ccc(O)cc3O)n[nH]c2C)cc1	0	0	0	0	0	0
O=C(Nc1nnc(CC(=O)N2CCCC2)s1)c1cnccn1	0	-	0	0	-	0
CC(=O)Oc1ccc(N(C(C)=O)S(=O)(=O)c2cccs2)c2ccccc12	1.4	0	0	4.0	-	0
CCc1ccc(-c2nc(CN3CCCC(C(=O)NCCc4ccc(OC)c(OC)c4)C3)c(C)o2)cc1 (centres undefined)	37.3	0	0	0	0	0
Cn1cc(/C=N/n2cnc3scc(-c4ccccc4)c3c2=O)c2ccccc21	28.3	0	0	0	40.6	0
O=C(NCc1ccco1)c1c[nH]c2ccc(S(=O)(=O)N3CCOCC3)cc2c1=O	0	0	0	0	-	0
C=CCSc1nc(C)c(CC(=O)OCC(C)C)c(=O)[nH]1	0	0	0	0	0	0
CCCCCCNC(=O)c1c(O)c2cccc3c2n(c1=O)CCC3	0	0	0	0	0	0
Cc1ccc(NC(=O)Cc2nnc(SCC(=O)c3ccc(Br)cc3)n2C)cc1	0	0	0	0	-	-
Cc1nc(NC(=O)CSc2nc3cccnc3n2C2CCCCC2)sc1C	28.9	0	14.0	0	0	0
O=C(CSc1nnc(-c2c[nH]c3ccccc23)o1)N(Cc1ccccc1)c1ccc(F)cc1	0	-3.32	0	0	0	0
CC(C)(C)NC(=O)CSc1nc(O)cc(=O)n1-c1ccccc1	0	0	0	0	-	-
O=C(c1cccc(S(=O)(=O)N2CCCC2)c1)c1nnc(-c2ccncc2)o1	0	0	0	0	0	0
CCc1cccc(CC)c1N(COC)C(=O)Cn1c(C(C)O)nc2ccccc21 (centres undefined)	0	0	0	0	0	0
CCCOC(=O)c1ccc(Oc2c(-c3ccc(OC)cc3O)n[nH]c2C)cc1	1.6	0	0	25	0	0
CC(=O)NC1=NN(C(C)=O)C(C)(c2cccs2)S1 (centres undefined)	28	0	0	0	-	0
C=C(C)COc1ccc(-c2n[nH]c(C)c2Oc2ccccc2OC)c(O)c1	7.2	0	0	29	0	0
CC1=C(SCCC#N)S/C(=C2\SC(C)=C(SCCC#N)S2)S1	26	0	0	19	0	0
Cc1ccc(-n2ncc3c(=O)[nH]c(SCC(=O)N4CCCc5ccccc54)nc32)cc1	32	0	0	0	0	0
O=C1CC(N2CCCc3ccccc32)C(=O)N1c1ccccc1Cl (centres undefined)	0	0	0	0	-	0
CCc1ccc2oc(-c3cc(N)cc(C)c3O)nc2c1	23	0	0	0	47	0
CC(OC(=O)CN(C)S(=O)(=O)c1ccc(Cl)cc1)C(=O)Nc1cccc(Cl)c1 (centres undefined)	-	0	-	-	-	-
SMILES	H69AR inhibit	PTK2B oligo ant	Lung fibro prol	HUVEC inhibit	Jurkat tox 60K	MT1-MMP txn act
COc1ccc(C(=O)C(CN2CCOCC2)c2ccccc2)cc1F (centres undefined)	1.9	0	15	0	96	0
COCCCNC(=O)c1ccc(Cn2c(=O)c3ccccc3n(Cc3cc(C)ccc3C)c2=O)cc1	39	0	0	0	-	0
COc1ccc(C2NC(=O)C(C)S2)cc1 (centres undefined)	0	0	0	0	-	0
Cc1[nH]nc(-c2ccc(O)cc2O)c1Oc1ccccc1	36	0	0	0	-	0
CCC(=O)Nc1nc2ccccc2n1Cc1ccccc1	0	0	0	0	0	0
Nc1[nH]c(=O)ncc1F	0	-	0	0	-	0
N#Cc1c(N)nc(SCc2ccncc2)c(C#N)c1-c1cccs1	0	-3.9	0	0	0	0
O=c1oc2c3c4c(cc2c2c1CCC2)OCCN4CCC3	0	0	0	0	0	0
CCOC(=O)N1CC=C2C(C#N)=C(N)C(C#N)(C#N)[C@H](c3ccsc3)[C@H]2C1	0	0	0	0	0	0
CCCOc1ccc(C(=O)C(CN2CCOCC2)c2ccccc2)cc1 (centres undefined)	1.6	0	46	3.0	-	-
O=C(CN1CCN(CC(=O)Nc2ccccc2C(F)(F)F)CC1)Nc1ccccc1F	0	0	0	0	0	0
Cc1cc(=O)[nH]c(SCC(=O)C23CC4CC(CC(C4)C2)C3)c1C#N	18	0	0	0	0	0
Cc1nc2ccccc2c2oc(C(=O)NC3CC3)cc12	0	-	0	0	0	0
Cc1ccc2nc(-c3cccc(NC(=O)c4ccco4)c3)[nH]c2c1	21	0	-	0	0	0
CC(Sc1nc2ccccc2n1C)C(=O)NC(c1ccccc1)c1ccccc1 (centres undefined)	0	-4	0	0	-	0
O=c1[nH]c(SCc2nc3c(cnn3-c3ccccc3)c(=O)[nH]2)nc2ccccc12	-	0	-	-	-	-
Nc1nc(OCC(F)(F)F)cc(Oc2ccccc2F)n1	36	-3.8	-	0	0	0
COC(=O)c1ccccc1NC(=O)C12CC3CC(C1)CC(n1cnc(Cl)n1)(C3)C2	0	0	0	0	-	0
FC(F)(F)COc1nc(N2CCOCC2)nc(N(c2ccccc2)c2ccccc2)n1	40	0	0	0	-	0
CCCc1nnc(NC(=O)c2c(O)c3cccc4c3n(c2=O)CC4)s1	18	-	0	0	0	0
NC(=O)NC(Cc1ccccc1)C(=O)NCC1(N2CCCCC2)CCCCC1 (centres undefined)	0	0	0	0	0	0
CCOc1cc(S(=O)(=O)NCc2ccc3c(c2)OCO3)c(C)cc1C	0	0	0	0	0	0
COc1cc2c(C(=O)N3CCN(c4ccccc4)CC3)c(C)oc2cc1Br	23	0	0	0	-	0
COc1ccc(CCNc2c(C)c(C)nc3ncnn23)cc1	-	0	-	-	92	0
O=C(CCN1C(=O)c2ccccc2C1=O)N1CCN(C2c3ccccc3-c3ccccc32)CC1	-	0	-	-	-	-
Cc1ccccc1C(=O)Nc1ccccc1	0	0	0	0	0	0
COc1ccc(C(C)=O)cc1CSc1nnc(-c2ccc(Cl)cc2)n1-c1ccccc1	-	0	-	-	-	-
CCOC(=O)c1c(C)oc2c1c(C=NCC1CCCO1)c(O)c1ccccc12 (centres undefined)	26	0	0	0	0	0
COc1ccc(-c2cc(-c3cccs3)c(C#N)c(SCC(=O)NCc3ccco3)n2)cc1	22.2	0	0	0	0	0

Screening data (PubChem)
